The values below come from article PMC11078046 (JBMR Plus, 2024).

The conditions of data set [1]: humans, given intravenously; cited from earlier work.
Data set [2] relates to thyroparathyroidectomized (TPTx) rats. Briefly: TPTx rat 7-day efficacy study. The format is in vivo, Sprague–Dawley rats. An outline of the steps:
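Female TPTx SD rats, 250–300 g, randomised on baseline calcium and weight (n = 12). Daily SC dosing in PBS (1 mL/kg) for 7 days. Day-1 jugular serum drawn from two cohorts at 0, 2, 6, 10, 18 and 24 h; calcium and phosphate measured on a Hitachi 7180. Predose serum on days −6, 4 and 7 assayed by osteocalcin, PINP and CTX-I ELISAs.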

The test system is the same in data set [3]. Briefly: TPTx rat 28-day efficacy study. The note with it: daily SC 10 nmol/kg. The format is in vivo, Sprague–Dawley rats. An outline of the steps: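 Female thyroparathyroidectomised Crl-CD SD rats, 215–290 g, randomised on baseline serum calcium and body weight after 9 days of acclimation. Daily SC dosing in PBS (1 mL/kg) for 28 days. Jugular serum taken in two alternating cohorts on days 1, 12 and 27 at 0, 2, 6, 10 and 24 h, run on a Hitachi 7180 analyser (n = 5/cohort). Urine n = 10/group. Distal femur BMD by pQCT, n = 10/group.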

For the molecule “PTH: endogenous human polypeptide, 84 amino acids in length”, the plasma half-life result in data set [1] is given as “less than 10 min”.

B1: PTH(1-84): Recombinant human PTH(1-84), Natpara (Takeda); native parathyroid hormone comparator (protein, UniProt P01270 32-115, looked up)
Parathyroid hormone: SVSEIQLMHNLGKHLNSMERVEWLRKKLQDVHNFVALGAPLAPRDAGSQRPRKKEDNVLVESHEKSLGEADKADVNVLTKAKSQ
modifications: Parathyroid hormone
Turning to B1, the “serum calcium, day 1 after first dose” value in data set [2] (SC 3 nmol/kg, 0–24 h) was “unaffected”. In addition, in data set [2] (daily SC 3 nmol/kg, serum, days 4 and 7), the “bone formation markers osteocalcin and PINP” value is reported as “only induced a small increase”. Moreover, the “serum phosphate, days 4 and 7” value in data set [2] (daily SC 3 nmol/kg, three timepoints) is listed as “only transiently lower serum phosphate at the 2 h timepoints”. Also, in data set [3], the “bone remodeling markers (osteocalcin, CTX, PINP)” value is “increased serum concentrations of osteocalcin and CTX, but had only minimal effect on PINP”. Moreover, the “BMD, cortical region of the diaphysis (pQCT)” value in data set [3] (28 days) was “small but statistically significant decrease in BMD”. Besides, the serum calcium result in data set [3] (28 days, days 1, 12, 27) is “no increase or only small increases in serum calcium”. For the same molecule, the “BMD, distal femur metaphysis (pQCT)” value in data set [3] (28 days, vs TPTx: vehicle) is given as “unchanged or slightly increased”. Besides, in data set [3] (days 1, 14, 27), the “urinary calcium (creatinine-normalized)” value is on record as “not significantly increased”. For the same molecule, in data set [3] (days 12 and 27), the serum phosphate result is on record as “much smaller decrease in serum phosphate”.
